In ChEMBL document CHEMBL3351477, “A C-14 labeled Py-Im polyamide localizes to a subcutaneous prostate cancer tumor” (Bioorg Med Chem, 2014):

Assays:
[1] = system: Liver; experiment: Drug level in human LNCaP cells xenografted NSG mouse liver at 20 nmol, ip measured after 24 hrs by liquid scintillation counting method; type: ADME, organism-based; settings: in vivo
Procedure, shortened: (§1)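 Male NSG mice bearing subcutaneous flank LNCaP xenografts. The graft was 2.5M cells in 200 μL of 1:1 culture medium/matrigel, using cells at or below passage 25 with >90% viability by trypan blue. C-14 labeled compound was given i.p. at 20 nmol per animal 4-8 weeks after engraftment. Mice were euthanized by CO2. Tumor, kidney, liver and lung were excised.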

[2] = system: Lung; experiment: Drug level in human LNCaP cells xenografted NSG mouse lung at 20 nmol, ip measured after 24 hrs by liquid scintillation counting method; type: ADME, organism-based; settings: in vivo; procedure, shortened: as §1
[3] = system: Lung; experiment: Drug level in human LNCaP cells xenografted NSG mouse lung at 20 nmol, ip measured up to 1 to 7 days by liquid scintillation counting method; type: ADME, organism-based; settings: in vivo; procedure, shortened: as §1
[4] = system: Tumour; experiment: Drug level in human LNCaP cells xenografted NSG mouse tumor at 20 nmol, ip dosed on days 1, 4 and 7 measured 24 hrs after last dose by liquid scintillation counting method; type: ADME, organism-based, Neoplasm; settings: in vivo, read-out: Drug uptake; procedure, shortened: as §1
[5] = system: Liver; experiment: Drug level in human LNCaP cells xenografted NSG mouse liver at 20 nmol, ip dosed on days 1, 4 and 7 measured 24 hrs after last dose by liquid scintillation counting method relative to single injection dose; type: ADME, organism-based; settings: in vivo; procedure, shortened: as §1
[6] = system: Tumour; experiment: Drug level in human LNCaP cells xenografted NSG mouse tumor at 20 nmol, ip measured after 24 hrs by liquid scintillation counting method; type: ADME, organism-based, Neoplasm; settings: in vivo; procedure, shortened: as §1
[7] = system: Tumour; experiment: Drug level in human LNCaP cells xenografted NSG mouse tumor at 20 nmol, ip dosed on days 1, 4 and 7 measured 24 hrs after last dose by liquid scintillation counting method relative to single injection dose; type: ADME, organism-based, Neoplasm; settings: in vivo; procedure, shortened: as §1
[8] = system: Kidney; experiment: Drug level in human LNCaP cells xenografted NSG mouse kidney at 20 nmol, ip dosed on days 1, 4 and 7 measured 24 hrs after last dose by liquid scintillation counting method relative to single injection dose; type: ADME, organism-based; settings: in vivo; procedure, shortened: as §1
[9] = system: Tumour; experiment: Drug level in human LNCaP cells xenografted NSG mouse tumor at 20 nmol, ip measured after 24 hrs by liquid scintillation counting method relative to liver; type: ADME, organism-based; settings: in vivo; procedure, shortened: as §1
[10] = system: Kidney; experiment: Drug level in human LNCaP cells xenografted NSG mouse kidney at 20 nmol, ip measured up to 1 to 7 days by liquid scintillation counting method; type: ADME, organism-based; settings: in vivo; procedure, shortened: as §1
[11] = system: Tumour; experiment: Drug level in human LNCaP cells xenografted NSG mouse tumor at 20 nmol, ip measured up to 1 to 7 days by liquid scintillation counting method; type: ADME, organism-based, Neoplasm; settings: in vivo; procedure, shortened: as §1
[12] = system: Tumour; experiment: Drug level in human LNCaP cells xenografted NSG mouse tumor at 20 nmol, ip measured after 24 hrs by liquid scintillation counting method relative to other tissues; type: ADME, organism-based, Neoplasm; settings: in vivo; procedure, shortened: as §1
[13] = system: Tumour; experiment: Drug level in human LNCaP cells xenografted NSG mouse tumor at 20 nmol, ip measured after 4 hrs by liquid scintillation counting method relative to liver; type: ADME, organism-based; settings: in vivo; procedure, shortened: as §1
[14] = system: Kidney; experiment: Drug level in human LNCaP cells xenografted NSG mouse kidney at 20 nmol, ip measured after 24 hrs by liquid scintillation counting method; type: ADME, organism-based; settings: in vivo; procedure, shortened: as §1
[15] = system: Liver; experiment: Drug level in human LNCaP cells xenografted NSG mouse liver at 20 nmol, ip measured after 24 hrs by liquid scintillation counting method relative to kidney; type: ADME, organism-based; settings: in vivo; procedure, shortened: as §1
[16] = system: Liver; experiment: Drug level in human LNCaP cells xenografted NSG mouse liver at 20 nmol, ip measured up to 1 to 7 days by liquid scintillation counting method; type: ADME, organism-based; settings: in vivo; procedure, shortened: as §1
[17] = system: Liver; experiment: Drug level in human LNCaP cells xenografted NSG mouse liver at 20 nmol, ip measured after 24 hrs by liquid scintillation counting method relative to lung; type: ADME, organism-based; settings: in vivo; procedure, shortened: as §1

SMILES | Drug uptake [1] | Drug uptake [2] | Drug uptake [3] [mg/kg] | concentration [4] [nM] | fold change (FC) [5] | concentration ([6]; read-out: Drug uptake) [nM] | fold change (FC) [7] | fold change (FC) [8] | fold change (FC) [9] | Drug uptake [10] [mg/kg] | Drug uptake [11] [mg/kg] | fold change (FC) [12] | fold change (FC) [13] | Drug uptake [14] | fold change (FC) [15] | Drug uptake [16] [mg/kg] | fold change (FC) [17] | Drug uptake [6]
CC(=O)N[C@H](CCNC(=O)c1cc(NC(=O)c2cc(NC(=O)c3cc(NC(=O)c4nccn4C)cn3C)cn2C)cn1C)C(=O)Nc1cn(C)c(C(=O)Nc2cc(C(=O)Nc3cc(C(=O)Nc4cc(C(=O)NCCCN(C)CCCN[14C](=O)c5cccc([14C](=O)O)c5)n(C)c4)n(C)c3)n(C)c2)n1 | 1.04 mg/kg | 0.12 mg/kg | 0.06 | 2500 | 1.8 | 1060 | 2.4 | 1.8 | 1.5 | 0.05 | 0.45 | 2 | 2 | 0.25 mg/kg | 4.2 | 0.27 | 8.7 | –
C[14C](=O)N[C@H](CCNC(=O)c1cc(NC(=O)c2cc(NC(=O)c3cc(NC(=O)c4nccn4C)cn3C)cn2C)cn1C)C(=O)Nc1cn(C)c(C(=O)Nc2cc(C(=O)Nc3cc(C(=O)Nc4cc(C(=O)NCCCN(C)CCCNC(=O)c5cccc(C(=O)O)c5)n(C)c4)n(C)c3)n(C)c2)n1 | Active | Active | – | – | – | – | – | – | – | – | – | – | – | Active | – | – | – | Active
CN(CCCNC(=O)c1cc(NC(=O)c2cc(NC(=O)c3cc(NC(=O)c4nc(NC(=O)[C@H](N)CCNC(=O)c5cc(NC(=O)c6cc(NC(=O)c7cc(NC(=O)c8nccn8C)cn7C)cn6C)cn5C)cn4C)cn3C)cn2C)cn1C)CCCN[14C](=O)c1cccc([14C](=O)O)c1 | Active | 0.93 mg/kg | – | – | – | – | – | – | – | – | – | – | – | Active | – | – | – | Active
